According to the RNAGym collection of RNA variant scans (doi:10.1126/science.aae0568):
Fewer inactive variants are shown than the library holds.

B1: tRNA (parent)
chain: GUUCCGUUGGCGUAAUGGUAACGCGUCUCCCUCCUAAGGAGAAGACUGCGGGUUCGAGUCCCGUACGGAACG

Variants of: B1
Test: yeast fitness relative to wild type (ratio to wild type); higher = fitter; tRNA-Arg(CCU), competitive growth, 37 C, YPD
How it was run: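 Variants of the tRNA-Arg(CCU) gene, chemically synthesised with a 3% per-site mutation rate at 69 sites, were placed at the native genomic locus in Saccharomyces cerevisiae. The pooled strains were competed in YPD at 37°C for 24 hours in six parallel replicates. Gene amplicons from the start population and from each end population were read by 100-nucleotide paired-end sequencing. Darwinian fitness relative to wild type came from changes in genotype frequencies; genotypes needed ≥ 100 starting reads, and estimates < 0.5 were set to 0.5.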

Variant | yeast fitness
GUUCCGUUGGCGUAAUGGUAACGGGUCUCCCUCCUAAGGAGAAGACAGCGGGUUGGAGUCCCGUACGGAACG | 0.847
GUUCCGUUGGCGUAAUGGUAACGGGUCUCCCUCCUAAGGAGAAGACUGCGGGUACGAGUCCCGUUUGGAACG | ≤ 0.5
GUUCCGUUGGCGUAAUGGUAACGGGUCACCAUCCUAAGGAGAAGACUGCGGGUUCGAGUCCCGUACGGAACG | ≤ 0.5
GUUCCGUUGGCGUAAUGGUAACGGGUCUCCCUCCUAAGGAGAAGACGGCGGGCUCGAGUCCCGUACGGAACG | 0.713
GUUCCGUUGGCGUAAUGGUAACGUGUCUCCCUCCUAAGGGGAAGACUGCGGGUUCGACUCCCGUACGGAACG | 0.579
GUUCCGUUGGCGUAAUGGUAACGGGUCCGCCUCCUAAGGAGAAGACUGCGGGUUCGAGUCCCGUACGGAACG | ≤ 0.5
GUUCCGUUGGCGUAAUGGUAACGUGUCUCCCUCCUAGGGAGAAGACUGCGGGUUCGAGUCCCCUAUGGAACG | 0.581
GUUCCGUUGGCGUAAUGGUAACGUGUCUCCCUCCUACGGGGAAGACUGCGGGUACGAGUCCCGUACGGAACG | ≤ 0.5
GUUCCGUUGGCGUAAUGGUAACGGGUCUCCCCCCUAAGGAGAAGACUGCGGGUUCGAGUCCCGUACGGAACG | 0.599
GUUCCGUUGGCGUAAUGGUAACGGGCCUCCCACCUCAGGAGAAGACUGGGCGUUCGAGUCCCGUAUGAAACG | ≤ 0.5
GUUCCGUUGGCGUAAUGGUAACGUGUCUCCCUCCUAUGGACAAGACUGCGGGUUCGAGUCCCGUACGGACCG | ≤ 0.5
GUUCCGUUGGCGUAAUGGUAACGGGUCUCCCUCCUAAGGAGAAGACCGCGGGUUCGAGUCCCGUACGCACCG | ≤ 0.5
GUUCCGUUGGCGUAAUGGUAACGUGUCUCCCUCCUAAGGAGAAGACUGCGGGUUCGAGUCCCGUACGGAACG | 0.983
GUUCCGUUGGCGUAAUGGUAACGGGUCGCCCUCCUAAGGAGAAGAGUGCGGGUUCGAGUCCCGUACGGAACG | ≤ 0.5
GUUCCGUUGGCGUAAUGGUAACGGGUCUCCCACCUAAGGAGAGGACUGCAGGUUCGAGUCCCGUCCGGAACG | ≤ 0.5
GUUCCGUUGGCGUAAUGGUAACGUGUCUCCCUCCUAAGGAGUCGACUGCGGGUUCGAGUCCCGUACGGAACG | 0.889
GUUCCGUUGGCGUAAUGGUAACGUGUCUCCCUCCUAAGGAGUUGACUGCGGGUUCGAGUCCCGUACGGAACG | 1.02
GUUCCGUUGGCGUAAUGGUAACGUGUCUCCCUCCUAGGGAGAAGUCUGCGGGUUCGAGUCCCGUACGGAACG | 0.562
GUUCCGUUGGCGUAAUGGUAACGUGUCUCCCUCCUAAGGAGUAGACUGCGGGUUCGAGUCCCGUACAGAACG | 0.567
GUUCCGUUGGCGUAAUGGUAACGUGUCUCCCUCCUAAGGAGAUGACUGCGGGUUCGAGUCCCGUACGGAACG | 1.01
GUUCCGUUGGCGUAAUGGUAACGGGUCGCCCUCCUAAGGAGAAGAGUGCGGGUUCGAGUCCCGUAUGGAACG | ≤ 0.5
GUUCCGUUGGCGUAAUGGUAACGGGUCUCCCACCUAAGGAGCAGACUGCGGGUUCGAGUCCCGUUCGGAACG | ≤ 0.5
GUUCCGUUGGCGUAAUGGUAACGUGUCUCCCUCCUAAGGAGGAGACUGCGGGUUCGAGUCCCGUACGGACCG | 0.642
GUUCCGUUGGCGUAAUGGUAACGUGUCUCCCUCCUAAGGAGUAGACUGCGGAUUCGAGUCCCGUACGGAACG | 0.563
GUUCCGUUGGCGUAAUGGUAACGGGUCGCCCUCCUAAGGAGAAGCCCGCGGGUUCGAGUCCCGAACGGAACG | 0.6

Variant | yeast fitness
GUUCCGUUGGCGUAAUGGUAACGUGUCUCCCUCCUAAGGAGUAGACUGCGGCUUCGAGUCCCAUACGGAACG | ≤ 0.5
GUUCCGUUGGCGUAAUGGUAACGGGUCUCCCUCCUAAGGAGAAGACUGCGGGAUCGAGUCCCGUACGGAACG | 0.533
GUUCCGUUGGCGUAAUGGUAACGUGUCUCCCUCCUAAGGGGAAGAAUGCGGGUUCGAGUCCCGUACGGAACG | 0.723
GUUCCGUUGGCGUAAUGGUAACGUGUCUCCCUCCUCAGGAGAUGACUGCGGGUUCGAGUCCCGUACGGAACG | 0.578
GUUCCGUUGGCGUAAUGGUAACGUGUCUCCCUCCUACGGAGAAGACUGCGGGUUCGAAUCCCGUACGGAACG | 0.513
GUUCCGUUGGCGUAAUGGUAACGGGUCUCCCUCCCAAGGAGAAGACUGUGGGUUCGAGUCGCGUACGGAACG | 0.54
GUUCCGUUGGCGUAAUGGUAACGUGUCUCCCUCCUUAGGAGAAGACUGCGGGUUCGAGUACCGUACGGAACG | ≤ 0.5
GUUCCGUUGGCGUAAUGGUAACGGGUCUCCCACCUAAGGAGAGGACUGCAGGUUCGAGUCCCGUACGGAACG | ≤ 0.5
GUUCCGUUGGCGUAAUGGUAACGUGUCUCCCUCCUCAGGAGAUGACUGCGGGUUCGAGUCCCGUACGGUACG | 0.517
GUUCCGUUGGCGUAAUGGUAACGUGUCUCCCUCCUAUGGAGAAGACUGCGGGUUCGAGUCCCCUACGGAACG | ≤ 0.5
GUUCCGUUGGCGUAAUGGUAACGUGUCUCCCUCCUAAGGAGCAGAAUGCGGGUACGAGUCCCGUACGGAACG | ≤ 0.5
GUUCCGUUGGCGUAAUGGUAACGGGUCUCCCUCCUAAGGAGAAGACUGCGGGAUGGAGUCCCGUACGGAACG | ≤ 0.5
GUUCCGUUGGCGUAAUGGUAACGGGUCUCCCUCCUAAGGAGAAGACUGCGGGGACGACUCCCGUACGGAACG | 0.552
GUUCCGUUGGCGUAAUGGUAACGUGUCUCCCUCCUAAGGAGUAGACUGCGGGUUCGAGUCCCGUACGGAACG | 0.875
GUUCCGUUGGCGUAAUGGUAACGUGUCUCCCUCCUAAGGAGGAGACUGCGGGUUCGAGUCCCGUACGGAACG | 0.956
GUUCCGUUGGCGUAAUGGUAACGUGUCUCCCUCCUAAGGAGACGACUGCGGGUUCGCGUCCCGUACGGAACG | ≤ 0.5
GUUCCGUUGGCGUAAUGGUAACGGGGCUCCCUCAUCAGGAGAAGACUGCGGGUUCGAGUCCCGUACGGAACG | ≤ 0.5
GUUCCGUUGGCGUAAUGGUAACGUGUCUCCCUCCUAUGGAGAAGACUGCGGGUUCGAGUCCCGUUCGGCACG | ≤ 0.5
GUUCCGUUGGCGUAAUGGUAACGUGUCUCCCUCCUAGGAAGAAGACUCCGGGUUCGAGUCCCGUACGUAACG | ≤ 0.5
GUUCCGUUGGCGUAAUGGUAACGGGUCUCCCUCCGAAGGAGAAGCCUGCGGGUUCGAGUCCCGUACGGAACG | ≤ 0.5
GUUCCGUUGGCGUAAUGGUAACGUGUCUCCCUCCUAGGAAGAAGACUCCGGGUUCGAGUCCCGUACGGCACG | ≤ 0.5
GUUCCGUUGGCGUAAUGGUAACGUGUCUCCCUCCUAAGGUGAAGACUGCGGGUUUGAGACCCGUACGGAACG | 0.548
GUUCCGUUGGCGUAAUGGUAACGUGUCUCCCUCCUAAGGCGAAGACUGCGGGUUCGAGUCCCGUACGGAACG | 0.806
GUUCCGUUGGCGUAAUGGUAACGUGUCUCCCUCCUAAGGUGAAGACUGCGGGUUCGAGUCCCGUACGGAACG | 0.78
GUUCCGUUGGCGUAAUGGUAACGGGUCUCCCUCCUAAGGAGAAGACUGCGGGUUCGAGUCCCGAACGGAACG | 0.631

Variant | yeast fitness
GUUCCGUUGGCGUAAUGGUAACGGGUCUCCCUCCUAAGGAGAAGACUGCGGGUUCGAGUCCCGCACGGAACG | 0.567
GUUCCGUUGGCGUAAUGGUAACGUGUCUCCCUCCUAUGGAGAAGAAUGCGGGUUCGAGUCCCGUACGGAUCG | ≤ 0.5
GUUCCGUUGGCGUAAUGGUAACGUGUCUCCCUCCUUGGGCGAAGACUGCGGGUUCGAGUCCCGUACGGAACG | ≤ 0.5
GUUCCGUUGGCGUAAUGGUAACGUGUCUCCCUCCUAAGGAGAGGACUGCGGGUUCGAGUCCCGUACGGUACG | 0.819
GUUCCGUUGGCGUAAUGGUAACGGGUCUCCCUCCCAAGGAGAAGACUGCGGGUUCGAGUCCCGUACGGAACG | ≤ 0.5
GUUCCGUUGGCGUAAUGGUAACGUGUCUCCCUCCUAAGGAGACGACUGCGGGUUCGAGUACCGUACGGAACG | ≤ 0.5
GUUCCGUUGGCGUAAUGGUAACGUGUCUCCCUCCUAGGGAGAAGACUGGGGGUUCGAGUCCCGUACGGAACG | ≤ 0.5
GUUCCGUUGGCGUAAUGGUAACGGGUCUCCCUCCUAAGGAGAAGACAGCGGGUUCGAGUCCCGUACGGAACG | 0.57
GUUCCGUUGGCGUAAUGGUAACGGGUCUCCCUCCUAAGGAGAAGACGGCGGGUUCGAGUCCCGUACGGAACG | ≤ 0.5
GUUCCGUUGGCGUAAUGGUAACGGGUCUCCCUCCUAAGGAGAAGACCGCGGGUUCGAGUCCCGUACGGAACG | 0.688
GUUCCGUUGGCGUAAUGGUAACGGGUCUCCCUCCUAAGGAGAAGACUGCGGGUUCGAGCCCCGUACGGAACG | 0.65
GUUCCGUUGGCGUAAUGGUAACGGGUCUCCCUCCUAAGGAGAAGACUGCGGGGUCGAGUACCGUACGGAACG | ≤ 0.5
GUUCCGUUGGCGUAAUGGUAACGUGUCUCCCUCCUGAGGAGAAGACUGCGGGUUCGAGUCUCGUACGGAACG | 0.655
GUUCCGUUGGCGUAAUGGUAACGUGUCUCCCUCCUGAGGAGAAGACUGCGGGUUCGAGUCACGUACGGAACG | ≤ 0.5
GUUCCGUUGGCGUAAUGGUAACGUGUCUCCCUCCUCAGGAGAAGACUGCGGGCUCGAGUCCCGUACGGAACG | ≤ 0.5
GUUCCGUUGGCGUAAUGGUAACGGGUCCCCCGCCUAAGGAGAAGACUGCGGGUUCGAGUCCCGUACGGGACG | ≤ 0.5
GUUCCGUUGGCGUAAUGGUAACGUGUCUCCCUCCUAGGGAGAGGACUGCGGGUUCGAGUCCCGUACGGAUCG | ≤ 0.5
GUUCCGUUGGCGUAAUGGUAACGUGUCUCCCUCCUACGCAGAGGACUGCGGGUUCGAGUCCCGUACGGAACG | ≤ 0.5
GUUCCGUUGGCGUAAUGGUAACGUGUCUCCCUCCUAAGGAGACGACUGUGUGUUCGAGUCCCGUACGGAACG | ≤ 0.5
GUUCCGUUGGCGUAAUGGUAACGGGUCCCCCUCCUAAGGAGAAGACUGCGGGUACGAGUCCCGUACGGAACG | ≤ 0.5
GUUCCGUUGGCGUAAUGGUAACGUGUCUCCCUCCUGAGGAGAAGACUGCGGGUUCGAGUCCCGUACGGAACG | 0.88
GUUCCGUUGGCGUAAUGGUAACGUGUCUCCCUCCUUAGGAGAAGACUGCGGGUUCGAGUCCCGUACGGAACG | 0.592
GUUCCGUUGGCGUAAUGGUAACGUGUCUCCCUCCUCAGGAGAAGACUGCGGGUUCGAGUCCCGUACGGAACG | 0.716
GUUCCGUUGGCGUAAUGGUAACGGGUCUCCCUCCUAAGGAGAAGACCGCGGGGACGACUCCCGUACGGAACG | ≤ 0.5
GUUCCGUUGGCGUAAUGGUAACGGGCCUCCUUCCUAAGGAGAAGACUGCGGGUCCGAGUCCCGUACGGAACG | 0.934
